What was measured:
[1] = Plasma pharmacokinetics on Day 14; format: in vivo, human; settings: Day 14, coadministered with CDI‐31244
Method in brief: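 Treatment-naïve adults with chronic genotype 1 HCV and no cirrhosis took oral drugs once daily for 2 weeks: a nucleotide/NS5A inhibitor combination tablet (400 mg/100 mg) plus a non-nucleoside inhibitor, 400 mg as capsules. Plasma was sampled before the first dose on Day 1 and at 0, 1, 2, 4, 6, 8, 12 and 24 h after the Day 14 dose. Validated LC-MS/MS; per-patient non-compartmental Cmax, Cmin, tmax, AUC0–24; descriptive statistics.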

[2] = test system: HCV; settings: cited from earlier work

Compound	Exposure [1]	HCV RNA viral load reduction [2]
C[C@@]1(F)[C@H](O)[C@@H](CO)O[C@H]1n1ccc(=O)[nH]c1=O [GS‐331007]	consistent with reported values	–
COc1c(-c2ccc3cc(NS(C)(=O)=O)ccc3c2)cc(-n2ccc(=O)[nH]c2=O)cc1C(C)(C)C [dasabuvir]	–	0.95 log10
CC(C)OC(=O)[C@H](C)N[P@](=O)(OC[C@H]1O[C@@H](n2ccc(=O)[nH]c2=O)[C@](C)(F)[C@@H]1O)Oc1ccccc1 [sofosbuvir]	consistent with reported values	–
COC[C@H]1C[C@@H](c2ncc(-c3ccc4c(c3)COc3cc5c(ccc6nc([C@@H]7CC[C@H](C)N7C(=O)[C@@H](NC(=O)OC)C(C)C)[nH]c65)cc3-4)[nH]2)N(C(=O)[C@H](NC(=O)OC)c2ccccc2)C1 [velpatasvir]	consistent with reported values	–
